Structures are written as SMILES. Active and inactive are the calls of the source. The calls are words filed in the database; no cut-off is given here.

The results in this text go back to ChEMBL document CHEMBL3102820, “Developing bivalent ligands to target CUG triplet repeats, the causative agent of myotonic dystrophy type 1” (J Med Chem, 2013).

Data set [1] is described as follows: Inhibition of (CUG)12 RNA (unknown origin)-MBNL1 interaction after 10 to 15 mins.
A short description of data set [2]: Drug uptake in nucleus of human HeLa cells expressing (CUG)960 RNA at 35 uM after 36 hrs by confocal microscopic analysis. It is filed as ADME, cell-based. Put shortly:
(§1)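 HeLa cells, about 120,000 per well on coverslips, were transfected after 1 day with 500 ng DMPK-CTG960 plasmid (CTG0 plasmid for control cells). Ligand was given at 20, 35 or 50 μM for 36 h. Cells were then fixed and foci stained by FISH with Cy3-(CAG)10, with TO-PRO-3 nuclear stain. Confocal excitation was 405 nm (acridine ligand uptake), 555 nm (Cy3) and 639 nm (TO-PRO-3). Over 100 cells were scored for foci; two-tailed Student t test.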

Data set [3] is described as follows: Inhibition of biotin-labeled (CUG)12 RNA (unknown origin)-MBNL1 interaction by SPR analysis. Put shortly: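 SPR in 1X PBS with Tween-20 and excess competitor tRNA. Biotinylated (CUG)12 was immobilized on a streptavidin chip and pre-incubated with ligand at varied concentrations to steady-state RU over 150 s. Then 0.65 μM MBNL1 was injected with ligand at the same concentration. Maximum RU at 150 s was converted to % (CUG)12 bound, normalized to the no-ligand value, and fitted for apparent IC50.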

Data set [4] can be described thus: Cytotoxicity against human HeLa cells assessed as cytotoxicity up to 75 uM after 24 hrs by sulforhodamine B assay.
In data set [5] the test system is HeLa. Briefly: Binding affinity to (CUG)960 RNA (unknown origin) expressed in human HeLa cells assessed as foci dispersion at 20 to 50 uM after 36 hrs by confocal microscopic analysis. It is filed as cell-based. Put shortly:
as §1

In data set [6] the test system is Nucleic Acid. Briefly: Binding affinity to (CUG)12 RNA (unknown origin) assessed as change in melting temperature at 1 equiv treated in 5% DMSO by thermal denaturation assay. The class given is nucleic-acid assay.
The test system of data set [7] is HeLa. Briefly: Drug uptake in human HeLa cells expressing (CUG)960 RNA at 35 uM after 36 hrs by confocal microscopic analysis. It is filed as ADME, cell-based. Put shortly:
as §1

A short description of data set [8]: Binding affinity to 5'-TAMRA-labeled (CUG)6 RNA (unknown origin) by fluorescence titration assay. The essentials: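 Steady-state fluorescence titration. Ligand was titrated into 5'-TAMRA-(CUG)6 in 1X PBS, and the drop in TAMRA emission was followed. Normalized intensity was plotted against ligand concentration to give a binding isotherm, which was fitted for KD.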

The subject of data set [9] is Nucleic Acid. Briefly: Binding affinity to (CUG)12 RNA (unknown origin) assessed as change in melting temperature at 1 equiv treated in aqueous solution by thermal denaturation assay. The class given is nucleic-acid assay. The following applies: unidentified.
The test system of data set [10] is Nucleic Acid. Nature of the data set: Binding affinity to (CUG)12 RNA (unknown origin) assessed as change in melting temperature by thermal denaturation assay. The class given is nucleic-acid assay.
Data set [11] deals with HeLa. Nature of the data set: Binding affinity to (CUG)960 RNA (unknown origin) expressed in human HeLa cells coexpressing GFP-tagged MBNL1 assessed as MBNL1 foci dispersion throughout nucleus at Z-plane of cells at 50 uM after 10 hrs by live cell microscopic analysis. The class given is cell-based. As to conditions: unidentified. Put shortly:
(§2)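 HeLa cells co-transfected with DMPK-CTG960 and GFP-MBNL1 plasmids were grown on a gridded dish so each cell could be relocated by DIC. Ligand was added to 50 μM final. Time-lapse confocal images of GFP-MBNL1 foci and acridine fluorescence were taken before addition and at 3, 6 and 10 h. At 10 h, Z-stacks of 1 μm slices through the whole cell were taken. Untreated cells were imaged the same way.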

In data set [12] the test system is HeLa. Briefly: Binding affinity to (CUG)960 RNA (unknown origin) expressed in human HeLa cells coexpressing GFP-tagged MBNL1 assessed as MBNL1 foci dispersion throughout nucleus at 50 uM after 3 to 10 hrs by live cell microscopic analysis. The class given is cell-based. Put shortly: as §2
Data set [13] can be described thus: Drug uptake in human HeLa cell membrane expressing (CUG)960 RNA coexpressing GFP-tagged MBNL1 at 50 uM after 3 to 10 hrs by live cell microscopic analysis. The class given is ADME, cell-based. The essentials: as §2
Data set [14] in a line: Drug uptake in human HeLa cell nuclear membrane expressing (CUG)960 RNA coexpressing GFP-tagged MBNL1 at 50 uM after 3 to 10 hrs by live cell microscopic analysis. The class given is ADME, cell membranes. Put shortly:
as §2

`COc1ccc2nc3cc(Cl)ccc3c(NCCCCNc3nc(N)nc(N)n3)c2c1`: in [1], inhibition was half-maximal at 46 µM (IC50).

`CNC(=O)c1ccc2nc3ccccc3c(NCCCCNc3nc(N)nc(N)n3)c2c1`: the Drug uptake result (in [2]; in the data set on HeLa [7]) was “Not Active” in each case. Further, the IC50 in data set [3] stood at 293 µM. Besides, in data set [4], the cytotoxicity at 24 h is < 20%. Moreover, the outcome with HeLa [5] was inactive. Besides, the ΔTm in the data set with Nucleic Acid [6] is 1.8 °C. The dissociation constant Kd in data set [8] was 66 µM.

Consider `Nc1nc(N)nc(NCCCCNc2c3ccccc3nc3c(C(=O)NCCNCCNCCNCCNC(=O)c4cccc5c(NCCCCNc6nc(N)nc(N)n6)c6ccccc6nc45)cccc23)n1`, for which, in data set [3], half-maximal inhibition (IC50) was put at 6 µM. Also, in the data set on Nucleic Acid [9], the ΔTm came to 9.6 °C. Binding in data set [8] was characterised by a dissociation constant (Kd) of 3.8 µM.

With `CC(=O)NCCCNCCCNCCCNC(=O)c1cccc2c(NCCCCNc3nc(N)nc(N)n3)c3ccccc3nc12`, the 50% inhibitory concentration (IC50) in data set [3] is 15 µM. Besides, the ΔTm in the data set with Nucleic Acid [10] was determined as 2.5 °C.

Regarding `Nc1nc(N)nc(NCCCCNc2c3ccccc3nc3c(C(=O)NCCNCCNCCNC(=O)c4cccc5c(NCCCCNc6nc(N)nc(N)n6)c6ccccc6nc45)cccc23)n1`, the Drug uptake entry (in data set [2]; with HeLa [7]) was “Not Active” in each case. The compound also had a half-inhibitory concentration (IC50) in data set [3] of 5 µM. Also, the ΔTm in the data set on Nucleic Acid [9] turned out to be 8.4 °C. Further, in the data set on HeLa [5], the result was inactive. In data set [8], the affinity, expressed as Kd, was 4.8 µM.

Turning to `Nc1nc(N)nc(NCCCCNc2c3ccccc3nc3c(C(=O)NCCCNCCCNCCCNC(=O)c4cccc5c(NCCCCNc6nc(N)nc(N)n6)c6ccccc6nc45)cccc23)n1`, the Drug uptake result (in data set [2]; in data set [13]; in data set [14]; with HeLa [7]) was “Active” throughout. The result with HeLa [11], in the data set with HeLa [12] and in the data set on HeLa [5] was Active. For the same compound, the midpoint of inhibition in data set [3], the IC50, lay at 1.1 µM. In the data set on Nucleic Acid [9], the ΔTm worked out at 9.3 °C. In addition, the cytotoxicity at 24 h in data set [4] is < 20%. Binding in data set [8] was characterised by a dissociation constant (Kd) of 0.32 µM.

The compound `Nc1nc(N)nc(NCCCCNc2c3ccccc3nc3c(C(=O)NCCOCCOCCOCCOCCOCCNC(=O)c4cccc5c(NCCCCNc6nc(N)nc(N)n6)c6ccccc6nc45)cccc23)n1` registered a 50% inhibitory concentration (IC50) in data set [3] of 37 µM. Besides, in the data set with Nucleic Acid [6], the ΔTm worked out at 1.8 °C.

The compound `Nc1nc(N)nc(NCCCCNc2c3ccccc3nc3ccc(C(=O)NCCOCCOCCNC(=O)c4ccc5nc6ccccc6c(NCCCCNc6nc(N)nc(N)n6)c5c4)cc23)n1` displayed an IC50 in [3] of 18 µM. Also, in the data set on Nucleic Acid [6], the ΔTm was 2.7 °C. In addition, in data set [8], the dissociation constant (Kd) was found to be 23 µM.

In the case of `Nc1nc(N)nc(NCCCCNc2c3ccccc3nc3ccc(C(=O)NCCCNCCCCCCCCNCCCNC(=O)c4ccc5nc6ccccc6c(NCCCCNc6nc(N)nc(N)n6)c5c4)cc23)n1`, the Drug uptake result (in data set [2]; in the data set with HeLa [7]) was “Active” in each case. For the same compound, in the data set with HeLa [5], the outcome was inactive.

In the case of `Nc1nc(N)nc(NCCCCNc2c3ccccc3nc3ccc(C(=O)NCCOCCOCCOCCOCCOCCNC(=O)c4ccc5nc6ccccc6c(NCCCCNc6nc(N)nc(N)n6)c5c4)cc23)n1`, the IC50 in [3] was determined as 43 µM.

The compound `Nc1nc(N)nc(NCCCCNc2c3ccccc3nc3ccc(C(=O)NCCCOCCOCCOCCCNC(=O)c4ccc5nc6ccccc6c(NCCCCNc6nc(N)nc(N)n6)c5c4)cc23)n1` yielded an IC50 in [3] of 28 µM. In data set [8], this compound returned a Kd of 75 µM.
